Assay results from ChEMBL document CHEMBL1157044, “Synthesis, biological and medicinal significance of S-glycosido-thieno[2,3-d]-pyrimidines as new anti-inflammatory and analgesic agents” (Eur J Med Chem, 2010).

What was measured:
Mus musculus [1] = experiment: Antiinflammatory activity in Swiss albino mouse assessed as inhibition of carrageenan-induced paw edema at 100 mg/kg, po administered 60 mins before carrageenan challenge measured after 270 mins; type: functional
Procedure, shortened: (§1)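 Mice fasted overnight, gavaged with suspension in 0.5% carboxymethyl cellulose or vehicle. 60 min later, 0.5 mg/25 µL carrageenan in 154 mM saline injected subplantar into right hind paw, saline into left. Right-minus-left footpad thickness by dial gauge every 90 min over 6 h; % inhibition versus control, mean ± SEM, two-tailed t-test. Indometacin reference.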

Mus musculus [2] = experiment: Antiinflammatory activity in Swiss albino mouse assessed as inhibition of carrageenan-induced paw edema at 100 mg/kg, po administered 60 mins before carrageenan challenge measured after 360 mins; type: functional; procedure, shortened: as §1
Mus musculus [3] = experiment: Toxicity in Swiss albino mouse assessed as gastric ulceration at 100 mg/kg, po; type: organism-based, Stomach; design: dose 100 mg/kg, route oral; settings: in vivo
Procedure, shortened: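 Mice fasted the day before (water allowed), given 100 mg/kg orally by gavage as suspension in 0.5% carboxymethyl cellulose; vehicle controls. Carrageenan paw oedema followed over 6 h. Immediately after last paw measurement, animals sacrificed under ether anaesthesia, stomachs removed and examined under dissecting microscope; stomach with one or more ulcers scored positive; expressed as ulcerated/total (n=6 per group).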

Mus musculus [4] = experiment: Antiinflammatory activity in Swiss albino mouse assessed as inhibition of carrageenan-induced paw edema at 100 mg/kg, po administered 60 mins before carrageenan challenge measured after 180 mins; type: functional; procedure, shortened: as §1
Mus musculus [5] = experiment: Antiinflammatory activity in Swiss albino mouse assessed as inhibition of carrageenan-induced paw edema at 100 mg/kg, po administered 60 mins before carrageenan challenge measured after 90 mins; type: functional; procedure, shortened: as §1
Mus musculus [6] = experiment: Analgesic activity in Swiss albino mouse assessed as p-benzoquinone-induced writhing at 100 mg/kg, po administered 60 mins before benzoquinone challenge; type: functional
Procedure, shortened: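 Mice fasted overnight with water allowed, dosed by gavage with suspension in 0.5% carboxymethyl cellulose; vehicle controls. 60 min later, i.p. 0.1 mL/10 g of 2.5% (v/v) p-benzoquinone in distilled water. Writhes counted individually for 15 min starting 5 min post-injection; % change from vehicle writhing controls, mean ± SEM, two-tailed t-test. Aspirin reference.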

## CCOC(=O)c1sc2nc(S[C@@H]3O[C@H](COC(C)=O)[C@@H](OC(C)=O)[C@@H]3OC(C)=O)n(N)c(=O)c2c1C
Mus musculus [1]
  inhibition in vivo at 100 mg/kg: 35.9%
Mus musculus [2]
  inhibition in vivo at 100 mg/kg: 38.9%
Mus musculus [3]
  Activity: Non-toxic
Mus musculus [4]
  inhibition in vivo at 100 mg/kg: 35.6%
Mus musculus [5]
  inhibition in vivo at 100 mg/kg: 32.1%
Mus musculus [6]
  inhibition in vivo at 100 mg/kg: 53.3%

## CC(=O)Oc1ccccc1C(=O)O [ASPIRIN]
Mus musculus [6]
  inhibition in vivo at 100 mg/kg: 51.9%

## CCOC(=O)c1sc2c(c1C)C(=O)N(N)C(S[C@@H]1O[C@H](CO)[C@@H](O)[C@H](O)[C@H]1O)N2 (stereo partly drawn)
Mus musculus [1]
  inhibition in vivo at 100 mg/kg: 33.9%
Mus musculus [2]
  inhibition in vivo at 100 mg/kg: 34.4%
Mus musculus [4]
  inhibition in vivo at 100 mg/kg: 31.2%
Mus musculus [5]
  inhibition in vivo at 100 mg/kg: 29.7%
Mus musculus [6]
  inhibition in vivo at 100 mg/kg: 51%

## CC(=O)c1sc2c(c1C)C(=O)N(N)C(S[C@@H]1O[C@H](CO)[C@H](O)[C@H](O)[C@H]1O)N2 (stereo partly drawn)
Mus musculus [1]
  inhibition in vivo at 100 mg/kg: 17.5%
Mus musculus [2]
  inhibition in vivo at 100 mg/kg: 20.7%
Mus musculus [4]
  inhibition in vivo at 100 mg/kg: 16.6%
Mus musculus [5]
  inhibition in vivo at 100 mg/kg: 14.4%
Mus musculus [6]
  inhibition in vivo at 100 mg/kg: 35.7%

## CCOC(=O)c1sc2[nH]c(=S)n(N)c(=O)c2c1C
Mus musculus [1]
  inhibition in vivo at 100 mg/kg: 8.3%
Mus musculus [2]
  inhibition in vivo at 100 mg/kg: 8.5%
Mus musculus [3]
  Activity: Non-toxic
Mus musculus [4]
  inhibition in vivo at 100 mg/kg: 6.1%
Mus musculus [5]
  inhibition in vivo at 100 mg/kg: 1.2%
Mus musculus [6]
  inhibition in vivo at 100 mg/kg: 23.9%

## CC(=O)OC[C@H]1O[C@@H](Sc2nc3sc(C(C)=O)c(C)c3c(=O)n2N)[C@@H](OC(C)=O)[C@@H]1OC(C)=O
Mus musculus [1]
  inhibition in vivo at 100 mg/kg: 28.6%
Mus musculus [2]
  inhibition in vivo at 100 mg/kg: 35.6%
Mus musculus [3]
  Activity: Non-toxic
Mus musculus [4]
  inhibition in vivo at 100 mg/kg: 29.8%
Mus musculus [5]
  inhibition in vivo at 100 mg/kg: 28.5%
Mus musculus [6]
  inhibition in vivo at 100 mg/kg: 48.8%

## CC(=O)c1sc2nc(S[C@@H]3O[C@H](CO)[C@@H](O)[C@@H]3O)n(N)c(=O)c2c1C
Mus musculus [1]
  inhibition in vivo at 100 mg/kg: 28.6%
Mus musculus [2]
  inhibition in vivo at 100 mg/kg: 35.6%
Mus musculus [3]
  Activity: Non-toxic
Mus musculus [4]
  inhibition in vivo at 100 mg/kg: 29.8%
Mus musculus [5]
  inhibition in vivo at 100 mg/kg: 28.5%
Mus musculus [6]
  inhibition in vivo at 100 mg/kg: 48.8%

## CCOC(=O)c1sc2nc(S[C@@H]3O[C@H](CO)[C@H](O)[C@H](O)[C@H]3O)n(N)c(=O)c2c1C
Mus musculus [3]
  Activity: Non-toxic

## COc1ccc2c(c1)c(CC(=O)O)c(C)n2C(=O)c1ccc(Cl)cc1 [INDOMETHACIN]
Mus musculus [1]
  inhibition in vivo at 100 mg/kg: 41.9%
Mus musculus [2]
  inhibition in vivo at 100 mg/kg: 42.7%
Mus musculus [4]
  inhibition in vivo at 100 mg/kg: 30.6%
Mus musculus [5]
  inhibition in vivo at 100 mg/kg: 29.5%

## CC(=O)OC[C@H]1O[C@@H](Sc2nc3sc(C(C)=O)c(C)c3c(=O)n2N)[C@H](OC(C)=O)[C@@H](OC(C)=O)[C@H]1OC(C)=O
Mus musculus [1]
  inhibition in vivo at 100 mg/kg: 10.5%
Mus musculus [2]
  inhibition in vivo at 100 mg/kg: 13.1%
Mus musculus [4]
  inhibition in vivo at 100 mg/kg: 7.8%
Mus musculus [5]
  inhibition in vivo at 100 mg/kg: 14.9%
Mus musculus [6]
  inhibition in vivo at 100 mg/kg: 13.8%

## CC(=O)OC[C@H]1O[C@@H](Sc2nc3sc(C(C)=O)c(C)c3c(=O)n2N)[C@H](OC(C)=O)[C@@H](OC(C)=O)[C@@H]1OC(C)=O
Mus musculus [1]
  inhibition in vivo at 100 mg/kg: 29.9%
Mus musculus [2]
  inhibition in vivo at 100 mg/kg: 34.2%
Mus musculus [3]
  Activity: Non-toxic
Mus musculus [4]
  inhibition in vivo at 100 mg/kg: 23.9%
Mus musculus [5]
  inhibition in vivo at 100 mg/kg: 25.7%
Mus musculus [6]
  inhibition in vivo at 100 mg/kg: 45.4%

## CCOC(=O)c1sc2nc(S[C@@H]3O[C@H](COC(C)=O)[C@@H](OC(C)=O)[C@H](OC(C)=O)[C@H]3OC(C)=O)n(N)c(=O)c2c1C
Mus musculus [1]
  inhibition in vivo at 100 mg/kg: 20.3%
Mus musculus [2]
  inhibition in vivo at 100 mg/kg: 22.3%
Mus musculus [4]
  inhibition in vivo at 100 mg/kg: 14.7%
Mus musculus [5]
  inhibition in vivo at 100 mg/kg: 13.2%
Mus musculus [6]
  inhibition in vivo at 100 mg/kg: 37.9%

## CC(=O)c1sc2[nH]c(=S)n(N)c(=O)c2c1C
Mus musculus [1]
  inhibition in vivo at 100 mg/kg: 8.3%
Mus musculus [2]
  inhibition in vivo at 100 mg/kg: 8.5%
Mus musculus [3]
  Activity: Non-toxic
Mus musculus [4]
  inhibition in vivo at 100 mg/kg: 7.8%
Mus musculus [5]
  inhibition in vivo at 100 mg/kg: 6.1%
Mus musculus [6]
  inhibition in vivo at 100 mg/kg: 35.7%

## CCOC(=O)c1sc2nc(S[C@@H]3O[C@H](CO)[C@@H](O)[C@@H]3O)n(N)c(=O)c2c1C
Mus musculus [1]
  inhibition in vivo at 100 mg/kg: 35.9%
Mus musculus [2]
  inhibition in vivo at 100 mg/kg: 38.9%
Mus musculus [3]
  Activity: Non-toxic
Mus musculus [4]
  inhibition in vivo at 100 mg/kg: 35.6%
Mus musculus [5]
  inhibition in vivo at 100 mg/kg: 32.1%
Mus musculus [6]
  inhibition in vivo at 100 mg/kg: 53.3%
